Test results: ChEMBL document CHEMBL3580554, “Design, synthesis, and anticonvulsant activity of new hybrid compounds derived from 2-(2,5-dioxopyrrolidin-1-yl)propanamides and 2-(2,5-dioxopyrrolidin-1-yl)butanamides” (J Med Chem, 2015)

Experiments:
Mus musculus [1] = assay: Anticonvulsant activity in ip dosed Swiss mouse assessed as protection against seizures measured at 1 hr of time to peak effect by 6 Hz test by 6 Hz psychomotor seizure test; assay type: functional
Mus musculus [2] = assay: Anticonvulsant activity in ip dosed Swiss mouse assessed as protection against seizures measured at 1 hr of time to peak effect by subcutaneous pentylenetetrazole seizure test; assay type: functional
[3] = Toxicity in ip dosed Swiss mouse assessed as induction of motor performance impairment measured within 60 seconds measured at 1 hr of time to peak effect by Chimney test; assay type: organism-based; settings: in vivo
Method in brief: (§1)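 Neurotoxicity (TD50) estimated in mice i.p. by chimney test for motor coordination impairment; protective index calculated as TD50/ED50 for each seizure model.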

[4] = Protective index, ratio of neurotoxic TD50 in Swiss mouse by Chimney test to anticonvulsant ED50 in Swiss mouse measured at 1 hr of time to peak effect by 6 Hz test by 6 Hz psychomotor seizure test; assay type: toxicity; settings: in vivo, read-out: Ratio TD50/ED50; method in brief: as §1
Mus musculus [5] = assay: Anticonvulsant activity in ip dosed Swiss mouse assessed as protection against seizures measured at 1 hr of time to peak effect by maximal electroshock test; assay type: functional

## CC[C@@H](C(N)=O)N1CCCC1=O
Mus musculus [1]
  ED50: 14.8 mg/kg
Mus musculus [2]
  ED50: > 500 mg/kg
[3]
  TD50 at 1 h: > 500 mg/kg
[4]
  selectivity ratio at 1 h: > 33.8
Mus musculus [5]
  ED50: > 500 mg/kg
